Published values from different studies.
Compare with care: the assays were run in different laboratories.
Target: Tyrosine-protein kinase Srms (SRMS, Homo sapiens, UniProt Q9H3Y6)

SMILES	effect on	method	tested at	remaining binding [%]
FC(F)(F)Oc1cccc(-c2cnc3ccc(-c4ccncc4)nn23)c1	cell-free assay	competition with immobilised ligand	5 µM	65
CSc1cccnc1N1CCN(Cc2nc3ccccc3[nH]2)CC1	cell-free assay	competition with immobilised ligand	1 µM	100
O=C(NCC1CCOCC1)c1n[nH]cc1NC(=O)c1c(F)cccc1F	binding	competition with immobilised ligand	1 µM	100
c1cnn2ncc(-c3ccnc(N4CCC45COC5)n3)c2c1	binding		1 µM	70
CCC(=N\O)/C(C)=C/c1ccc(F)cc1	cell-free assay	competition with immobilised ligand	1 µM	76
O=C(c1ccc(Nc2ncc(Cl)c(-c3ccc(Cl)s3)n2)cc1)N1CCC(N2CCCC2)CC1	binding	competition with immobilised ligand	1 µM	98
CN(CCCC(F)(F)F)c1nccc(-c2cnn3ncccc23)n1	binding		1 µM	100
CC(C)(O)c1cncc(-c2nc3ccc(F)cc3n2C2CC2)c1	cell-free assay	competition with immobilised ligand	1 µM	100
CN(C)c1nccc(-c2cnn3ncccc23)n1	binding		1 µM	64
C=CC(=O)N1CCC(C(=O)NCC(=O)N2CCN(c3nc(-c4cnc(N)nc4C(F)F)nc(N4CCOCC4)n3)CC2)CC1	binding	competition with immobilised ligand	1 µM	72
CNC(=O)[C@@H]1CC[C@@H](n2c(-c3ccc4cnccc4c3)nc3ccc(C(=O)NCc4cccc(C(N)=O)c4)cc32)C1	binding	competition with immobilised ligand	1 µM	97
F[C@@H]1CCN(c2nccc(-c3cnn4ncccc34)n2)C1	binding		1 µM	100
O=C(NS(=O)(=O)c1ccc(NCC2CCOCC2)c([N+](=O)[O-])c1)c1ccc(N2CCN(Cc3ccc(C(F)(F)F)cc3-c3ccc(Cl)cc3)CC2)cc1Oc1cnc2[nH]ccc2c1	cell-free assay	competition with immobilised ligand	1 µM	79
CCN1CCN(Cc2ccc(C(=O)Nc3ccc(C)c(Oc4ccc5c(c4)CC(=O)N5)c3)cc2C(F)(F)F)CC1	binding	competition with immobilised ligand	1 µM	100
CCOCCn1cc(C(=O)Nc2ccc(-n3nc(-c4cccnc4)cc3C(F)(F)F)cn2)ccc1=O	cell-free assay	competition with immobilised ligand	1 µM	79
N[C@@H]1CCN(c2nccc(-c3cnn4ncccc34)n2)C1	binding		1 µM	100
CN([C@@H]1CCc2c(CC(=O)O)c3ccccc3n2C1)S(=O)(=O)c1ccc(F)cc1	cell-free assay	competition with immobilised ligand	1 µM	81
COc1ncc2cc3ccccc3nc2c1C#N	cell-free assay	competition with immobilised ligand	5 µM	100
Cc1cnc(Nc2ccc(C(=O)N3CCC(N4CCCC4)CC3)cc2)nc1-c1cc2ccccc2s1	binding	competition with immobilised ligand	1 µM	68
O=C(N1CCS(=O)(=O)CC1)N1C[C@H](c2ccc(OC(F)(F)F)cc2)C[C@H](c2nc(C3CC3)no2)C1	cell-free assay	competition with immobilised ligand	1 µM	100
O=C(NCCCN1CCOCC1)c1ccc(Nc2ncc(Cl)c(-c3ccc(Cl)s3)n2)cc1	binding	competition with immobilised ligand	1 µM	99
CC1CCCN1c1nccc(-c2cnn3ncccc23)n1 (stereo not shown)	binding		1 µM	100
